Measured values as given in PMC4224566 (Molecular Pharmaceutics, 2014).

Type: physicochemical
Settings: 0.5 M pH 4.0 acetate buffer, 1 mg/mL, 100 °C, analytical HPLC, LC-MS
Outline: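 Each peptide (about 0.1 mL) was heated in a sealed plastic tube, cooled, and then analysed by reversed-phase C18 analytical HPLC with UV detection. The HPLC ran at 1 mL/min: 5% acetonitrile/0.1% TFA in water/0.1% TFA for 5 min, then rising by 2%/min to 65%. Samples showing decomposition were run on a separate LC-MS. Samples with little or none were heated 30 min more and re-analysed.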

Substance: Ph-NCS-E[c(RGDfK)]2 [compound 10]
- release of monomer after 10 min heating: obvious release of c(RGDfK)
